Screens: PubChem BioAssay, several laboratories
Rows were chosen to be rich in hits. Some 7.4% of all compounds tested hit in one or more screens of this group.
Jurkat tox 60K: cytotoxicity toward Jurkat T cells, primary screen, cytotoxicity control, cell-based, Jurkat E6.1, 60K MLSMR library | 56,000 tested, 1.2% active | inhibition, % at 4 µM | Jurkat E6.1 viability, ATP luminescence, 48 h | AID 463, 2006;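 active = inhibition above the mean inhibition of all tested compounds plus 3 SD, cut at about 28% in these data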
S1P3 ag: human S1P3 receptor agonists, primary screen, cell-based, primary and confirmation, NFAT-BLA reporter; Sphingosine 1-phosphate receptor 3 (Homo sapiens), Q99500; 60,000 tested, 0.1% active; S1P3 NFAT-BLA reporter cells, agonism, FRET ratio; relative to 1 µM S1P, basal subtracted; activation, % at 4.5 µM; AID 373, 2006;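 active = activation above the screen-wide mean plus 3 SD, cut at about 4.5% in these data, passing the limit was not always enough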
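Assay system: stable CHO line with human S1P3, Gα16, NFAT-BLA reporter; Detection: FRET β-lactamase substrate fluorescence, excitation 405 nm, 460/535 nm emission ratio, background-subtracted; Read-out: percent activation versus median 1 µM S1P response, basal-subtracted, per plate; Incubation: cells plated overnight, compound 4 h 37 °C, substrate 2 h RT.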
S1P1 ag pot: S1P1 agonists and agonism potentiators, primary screen, cell-based, primary and confirmation screens, CRE-bla reporter | Sphingosine 1-phosphate receptor 1 (Homo sapiens), P21453 | S1P1 CRE-bla cells, forskolin, beta-lactamase FRET, potentiator mode; S1P1 agonist co-added at EC20, 2 nM; 100% = saturating reference agonist, 0% = basal | activation, % at 9.5 µM | 56,000 tested, 0.57% active;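 active = activation above a cutoff set at the mean activation of all tested compounds plus 3 SD, cut at about 54% in these data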;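 also: forskolin at 4 µM as EC80 and the EC20 agonist is SEW2871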
JNK3 inh: JNK3 kinase activity inhibitors, primary screen, biochemical, human, purified enzyme; Mitogen-activated protein kinase 10 (Homo sapiens), P53779; HTS; inhibition, % at 8 µM; 60,000 tested, 0.61% active; in the data active = inhibition above about 17%
Target sequence (P53779 whole entry, looked up): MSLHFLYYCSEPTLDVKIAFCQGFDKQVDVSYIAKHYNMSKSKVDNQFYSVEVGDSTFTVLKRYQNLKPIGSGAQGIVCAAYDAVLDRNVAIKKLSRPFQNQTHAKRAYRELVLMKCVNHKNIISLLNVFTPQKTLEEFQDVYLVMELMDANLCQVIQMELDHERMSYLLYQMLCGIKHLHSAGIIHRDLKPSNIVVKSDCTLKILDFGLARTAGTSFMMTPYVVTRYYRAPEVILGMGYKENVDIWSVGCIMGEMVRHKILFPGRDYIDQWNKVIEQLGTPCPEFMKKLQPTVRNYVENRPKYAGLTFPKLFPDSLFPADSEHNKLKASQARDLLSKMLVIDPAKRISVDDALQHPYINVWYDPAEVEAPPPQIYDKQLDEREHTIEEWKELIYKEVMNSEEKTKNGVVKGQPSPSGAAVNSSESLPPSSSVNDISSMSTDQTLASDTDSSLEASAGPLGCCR
M1 antag: antagonists of rat M1 muscarinic receptor. Muscarinic acetylcholine receptor M1 (Rattus norvegicus), P08482. CHO-M1 cells, Fluo-4 calcium, ACh EC80 antagonist mode; hits give low values. B-score at 10 µM. 64,000 tested, 3.4% active. AID 628, 2007;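 active = calcium fluorescence response, raw or row-and-column corrected B-score, differing from the plate sample mean either way at a set confidence level, mostly lower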
M1 agonist: M1 muscarinic receptor agonists, primary screen, CHO-M1 cells, Fluo-4 calcium, agonist mode; Muscarinic acetylcholine receptor M1; Fluo-4 calcium fluorescence; hits give high values; B-score at 10 µM; 64,000 tested, 3% active; AID 626, 2007;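 active = fluorescence rise, raw or as B-score row- and column-corrected plate score, outside the 99.7% band of its plate's samples, either direction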
Hits are given with their value; 0 = inactive; - = not tested or not shown.

SMILES	Jurkat tox 60K	S1P3 ag	S1P1 ag pot	JNK3 inh	M1 antag	M1 agonist
Nc1nc(-c2ccccc2)cc(-c2ccccc2O)n1	0	0	0	34.8	0	0
CC(C)COC(=O)C1[C@H]2C(=O)N(Cc3cccs3)C[C@]23C=C[C@H]1O3 (stereo partly drawn)	0	0	0	0	0	0
CN(CCO)c1ncnc2nc[nH]c12	0	0	0	0	0.723	0
O=C(COC(=O)c1ccccn1)Nc1cc(Cl)ccc1Cl	0	0	0	0	0	0
Cc1ccc(S(=O)(=O)N(C)Cc2ccc(-c3nnc4n3CCC4)cc2)cc1	0	0	0	0	2.59	0
Cc1cc2ncn(CCOc3ccccc3C#N)c2cc1C	0	0	0	0	0	0
CCCn1c(SCC(=O)Nc2nnc(C)s2)nnc1-c1ccoc1C	0	0	0	0	0	0
CCOC(=O)C1CCCN(C(=O)C2c3ccccc3Oc3ccccc32)C1 (stereo not drawn)	0	0	0	0	0.682	0
CCCC(CCC(=O)NC1CCCCC1)C(=O)O (stereo not drawn)	-	-	-	-	0	0
Cc1ccc2nc(Cc3ccc(N)cc3)oc2c1	0	0	0	20.5	0	0
CC(C(=O)NCc1cccnc1)N1C(=O)c2ccccc2C1=O (stereo not drawn)	-	-	-	-	0	0
COc1cccc(OC)c1OCCCCN1CCCC1	0	0	0	0	0	0
O=C(NCCCn1ccnc1)c1cc(-c2ccc3c(c2)OCO3)on1	0	0	0	0	0	0
CCSc1nnc(NC(=O)NC(CC)(C(F)(F)F)C(F)(F)F)s1	-	0	0	0	-1.39	5
Cc1ccc(C2C3CN(C(C)C)CC=C3C(C#N)=C(N)C2(C#N)C#N)cc1 (stereo not drawn)	-	0	0	0	2.24	54.7
CN1[C@@H](CC(=O)c2ccccc2)CCC[C@H]1C[C@H](O)c1ccccc1	-	0	0	0	-8.45	34.4
COC(=O)c1ccccc1NC(=O)NCc1cccnc1	0	0	0	24.5	0	0
CC(C)[C@H](NC(=O)OC(C)(C)C)c1nnc(SCC(=O)Nc2ccc(Br)cc2)o1	0	0	61	0	0	0
COc1ccc(OC)c(Nc2nc(N)nc(-c3cc4ccccc4o3)n2)c1	0	0	-	32	0	0
CCOCCCN1CC(C(=O)NCCc2ccccc2)CC1=O (stereo not drawn)	0	0	0	0	2.2	0
CCC1CCCCN1C(=O)CSc1nnc(-c2c[nH]c3ccccc23)o1 (stereo not drawn)	0	0	78.7	0	0	0
Cc1cc(C(=O)COC(=O)c2csc3c2CCCC3)c(C)n1C	0	0	79	0	0	0
O=C(NCc1nc2ncc(Br)cc2[nH]1)c1ccccc1	0	0	0	39.9	0	0
N#Cc1c(N)n(CCNC(=O)c2cccs2)c2nc3ccccc3nc12	0	0	0	0	0	0
CCCS(=O)(=O)c1nnnn1-c1cccc(OC)c1	101.3	0	116.2	0	0	0
SMILES	Jurkat tox 60K	S1P3 ag	S1P1 ag pot	JNK3 inh	M1 antag	M1 agonist
O=c1c2cnn(-c3ccc(F)cc3)c2ncn1Cc1ccccn1	0	0	0	0	0	0
CC(C)c1ccc2oc(-c3cc(N)ccc3O)nc2c1	0	0	64	0	0	0
COc1ccc(-c2nnnn2-c2ccccc2OC)cc1	47.9	0	0	0	0	0
Cn1cc(/C=N/n2cnc3scc(-c4ccc(Cl)cc4)c3c2=O)c2ccccc21	95.5	0	0	0	0	0
Cc1ccc(S(=O)c2ccc(C)cc2)cc1	0	0	0	0	0	0
c1ccc(-c2onc3cc4c(cc23)OCCO4)cc1	0	0	0	22.1	0	0
CCOC(=O)CCC(NC(=O)c1ccc(NCN2C(=O)c3ccccc3C2=O)cc1)C(=O)OCC (stereo not drawn)	0	0	0	28	0	0
Cc1ccc2nc(SCCC#N)nc(C)c2c1	0	0	0	0	0	0
CN(C)c1nc2n(c(=O)n1)C(C#N)CS2 (stereo not drawn)	-	0	0	0	3	0
[O-][n+]1c2ccc3nonc3c2nn1-c1ccccc1Cl	0	0	0	0	0	0
CCCn1c(NC(=O)c2cccc(S(=O)(=O)N3CCCC3)c2)nc2ccccc21	44.5	0	73.5	0	0	0
CN1CCN(Cc2cc(COCc3ccccc3)c3cccnc3c2O)CC1	35.5	0	0	0	0	0
CCc1ccc2nc(NC3=NCN(CCOC)CN3)nc(C)c2c1	0	0	0	0	0	0
Cc1cccc(N2CCN(C(=O)C3CCCN(S(=O)(=O)c4cccc5cccnc45)C3)CC2)c1C (stereo not drawn)	0	0	0	0	0	4.6
CCc1sc(C(=O)NCc2cc(C)n(C)n2)cc1Br	0	0	0	0	0	-5.11
Cc1cc(C)n(C(=O)c2ccc(C)c(S(=O)(=O)N3CCCC3)c2)n1	0	0	0	0	0	0
O=C(Cn1cc2c(n1)CCCC2)N1CCCc2ccccc21	0	0	0	0	0	0
CSC1=Nc2sc3c(c2C2=NCCN12)CCCC3	0	0	0	0	-11	0
CCC(NC(=O)Nc1cc(OC)c(OC)c(OC)c1)(C(F)(F)F)C(F)(F)F	-	0	0	0	2.41	0
COc1ccc(OC)c(C2C(C#N)=C(N)Oc3cc(N)ccc32)c1 (stereo not drawn)	0	0	0	0	0	0
C=C1C(C(=O)N2CCOCC2)C1C(=O)N1CCOCC1 (stereo not drawn)	0	0	0	0	0	0
NC(=O)c1c(NC(=O)Cc2cccs2)sc2c1CCC2	0	0	0	31.4	0	0
Cc1ccccc1NC(=O)c1nc[nH]c1C(=O)NCc1ccccc1	0	0	0	20.6	0	0
Cc1oc(-c2ccccc2Cl)nc1CSCC(=O)N1CCCC1	39	0	0	0	0	0
O=C(NCc1ccccn1)C1CCN(S(=O)(=O)c2cccs2)CC1	0	0	0	0	0	0
COc1ccc(S(=O)(=O)n2nc(-c3cc(OC)c(OC)c(OC)c3)cc2N)cc1OC	0	0	0	0	0	0
